According to PMC3806897 (ACS chemical biology, 2013):
Values belong to the compound of their own block, whether it stands above or below them.

Assays:
ABHD6 [1] = target: T1, ABHD6 (Mus musculus, UniProt Q8R2Y0); assay: In vitro competitive ABPP with FP-Rh in mouse brain proteome; format: biochemical; details: for relative ABHD6 inhibitory potency: JW842 vs JW843, JW651 vs JW814, MJN110 vs all carbamates
T1 sequence (Q8R2Y0 1-336): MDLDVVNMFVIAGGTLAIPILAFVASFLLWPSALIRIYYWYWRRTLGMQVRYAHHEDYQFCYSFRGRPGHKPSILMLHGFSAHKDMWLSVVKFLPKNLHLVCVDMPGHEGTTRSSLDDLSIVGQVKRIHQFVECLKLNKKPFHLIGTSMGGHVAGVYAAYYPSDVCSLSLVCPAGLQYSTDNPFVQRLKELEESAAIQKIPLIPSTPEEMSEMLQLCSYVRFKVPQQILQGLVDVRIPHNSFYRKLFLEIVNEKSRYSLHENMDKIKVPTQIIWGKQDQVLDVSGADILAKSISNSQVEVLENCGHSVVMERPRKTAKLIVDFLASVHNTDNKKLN
How it was run: (§1)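 Mouse brain membrane proteome (1.0 mg/mL) was preincubated with DMSO or test compound (1–100,000 nM) for 30 min at 37 °C. FP-Rh (50 μM stock in DMSO) was added for another 30 min at room temperature, and reactions were quenched with SDS loading buffer. After SDS-PAGE, MAGL, ABHD6 and FAAH activities were quantified from in-gel fluorescent band intensities, from which IC50 values were calculated.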

[2] = system: other brain serine hydrolases; assay: In vitro competitive ABPP with FP-Rh, off-target profile; format: biochemical, mouse
How it was run: as §1

MAGL [3] = assay: In vivo competitive ABPP of brain proteomes from treated mice; parameters: species or system mouse
How it was run: (§2)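 C57Bl/6J mice received test compound by oral gavage in PEG300 (1.0–40 mg•kg-1). At 4 h they were anesthetized with isoflurane, killed by cervical dislocation, and tissues were flash-frozen. Brain membrane proteomes were labeled with FP-Rh for 30 min at room temperature, quenched in reducing SDS loading buffer, separated on 10% SDS-PAGE and scanned for in-gel fluorescence.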

ABHD6 [4] = target: T1, ABHD6; assay: as above; details: 40 mg•kg^-1 p.o., 4 h
How it was run: as §2

[5] = system: brain lipid levels (2-AG, AA, AEA); assay: Brain lipid levels in treated mice; format: in vivo, mouse; details: JW651-treated mice, p.o., 4 h
How it was run: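 C57Bl/6J mice were dosed by oral gavage in PEG300 (1.0–40 mg•kg-1). After 4 h they were anesthetized with isoflurane and killed by cervical dislocation. Brains were harvested and flash-frozen in liquid N2. Lipids were measured by LC/MS against commercial standards.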

MAGL [6] = target: T2, MAGL (Mus musculus, UniProt O35678); assay: In vitro competitive ABPP with FP-Rh in mouse brain proteome; format: biochemical; details: JW842 vs JW843, JW651 vs JW814; MJN110 vs all carbamates
T2 sequence (O35678 1-303): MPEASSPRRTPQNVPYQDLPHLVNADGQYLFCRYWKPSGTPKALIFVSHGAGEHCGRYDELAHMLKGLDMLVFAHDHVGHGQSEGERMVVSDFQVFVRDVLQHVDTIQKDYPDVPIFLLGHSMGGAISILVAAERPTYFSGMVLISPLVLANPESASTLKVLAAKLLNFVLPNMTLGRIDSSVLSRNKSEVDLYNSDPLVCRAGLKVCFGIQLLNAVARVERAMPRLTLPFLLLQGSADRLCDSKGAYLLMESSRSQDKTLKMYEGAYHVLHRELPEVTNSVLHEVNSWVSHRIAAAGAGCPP
How it was run: as §1

FAAH [7] = target: T3, FAAH (Mus musculus, UniProt O08914); assay: as above; format: biochemical; details: 30 min, 37 °C
T3 sequence (O08914 1-579): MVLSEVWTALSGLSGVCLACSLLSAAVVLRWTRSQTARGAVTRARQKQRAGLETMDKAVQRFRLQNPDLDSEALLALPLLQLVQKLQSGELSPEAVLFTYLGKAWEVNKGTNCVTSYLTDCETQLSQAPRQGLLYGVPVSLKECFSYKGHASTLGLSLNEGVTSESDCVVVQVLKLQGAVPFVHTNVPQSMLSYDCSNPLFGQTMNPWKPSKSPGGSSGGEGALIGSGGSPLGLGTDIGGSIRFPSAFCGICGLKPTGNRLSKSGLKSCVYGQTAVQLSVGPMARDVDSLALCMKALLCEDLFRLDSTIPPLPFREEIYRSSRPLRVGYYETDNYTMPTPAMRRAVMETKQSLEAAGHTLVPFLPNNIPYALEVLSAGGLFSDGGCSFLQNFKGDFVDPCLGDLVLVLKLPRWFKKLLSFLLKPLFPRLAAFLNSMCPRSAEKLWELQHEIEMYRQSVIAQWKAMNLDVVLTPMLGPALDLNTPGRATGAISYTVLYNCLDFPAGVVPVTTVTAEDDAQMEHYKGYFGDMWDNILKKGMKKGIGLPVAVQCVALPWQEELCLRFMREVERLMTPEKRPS
How it was run: as §1

FAAH [8] = target: T3, FAAH; assay: In vivo competitive ABPP of brain proteomes from treated mice; details: oral, 4 h
How it was run: as §2

FAAH [9] = target: T3, FAAH; assay: In vitro CC-ABPP of mouse brain proteomes; format: biochemical
How it was run: (§3)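 Brain membrane proteome from naïve mice (1.0 mg/mL) was treated with varying concentrations of alkyne carbamate probe for 30 min at 37 °C. A premixed click mixture was added immediately: CuSO4 (50 mM stock), TBTA (1.7 mM stock), freshly prepared TCEP (50 mM stock) and Rh-N3 (1.25 mM stock). Reactions ran 1 h at room temperature, were diluted with SDS loading buffer, and were read by SDS-PAGE in-gel fluorescence.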

carboxylesterases (CESs) = assay: In vivo CC-ABPP of liver proteomes; parameters: species or system mouse; details: oral, 1-40 mg•kg^–1, 4 h
How it was run: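 Mice received oral alkyne carbamate probe in PEG300 (1–40 mg•kg-1) for 4 h before livers were harvested and flash-frozen. Liver membrane proteome, with the soluble fraction removed, was diluted to 1.0 mg/mL. It was clicked to Rh-N3 with premixed CuSO4, TBTA and fresh TCEP for 1 h at room temperature, then diluted in SDS loading buffer and resolved by SDS-PAGE for in-gel fluorescence.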

MAGL [10] = assay: In vitro click chemistry; format: biochemical, mouse; details: CC-ABPP with Rh-N3, 30 min, 37 °C
How it was run: as §3

mouse brain proteome [11] = assay: In vitro CC-ABPP, background proteome reactivity; format: biochemical
How it was run: as §3

mouse brain proteome [12] = assay: In vivo CC-ABPP of brain proteomes, off-target labeling; details: entire tested dose range 1-40 mg•kg^–1 p.o.
MAGL [13] = target: T2, MAGL; assay: In vivo competitive ABPP of liver proteomes; details: oral, 1-40 mg•kg^–1, 4 h
How it was run: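 Mice were gavaged orally with test compound in PEG300 (1.0–40 mg•kg-1). After 4 h, animals were killed under isoflurane and livers flash-frozen. Liver membrane proteomes were labeled with FP-Rh for 30 min at room temperature, quenched with reducing SDS loading buffer, resolved on 10% SDS-PAGE and read by in-gel fluorescence scanning.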

brain serine hydrolases = assay: In vivo competitive ABPP of brain proteomes, off-target profile; parameters: species or system mouse; details: oral, 1-40 mg•kg^–1, 4 h
How it was run: as §2

SMILES: O=C(ON1C(=O)CCC1=O)N1CCN(C(c2ccc(Cl)cc2)c2ccc(Cl)cc2)CC1 [MJN110]
relative MAGL inhibitory potency (MAGL [6]): highest
relative ABHD6 inhibitory potency (ABHD6 [1]): highest
other off-targets observed ([2]; below 100 μM): LYPLA1/2 being the only other off-targets

SMILES: C#Cc1ccc(C(c2ccc(Cl)cc2)N2CCN(C(=O)ON3C(=O)CCC3=O)CC2)cc1 (stereo not shown) [MJN110yne]
lowest dose substantially inhibiting MAGL in the brain (MAGL [3]; oral, 1-40 mg•kg^–1, 4 h): 5.0 mg•kg^–1
lowest probe concentration detecting MAGL reactivity (MAGL [10]): 10 nM
probe concentration at which background proteome reactivity became apparent (mouse brain proteome [11]; CC-ABPP with Rh-N3, more dramatic at 100 μM): 10 µM
degree of background proteome reactivity (mouse brain proteome [11]; CC-ABPP, concentrations up to 100 μM): highest degree of background proteome reactivity
broader background proteome labeling in vivo (mouse brain proteome [12]): did not reveal broader background proteome labeling
inactivation of MAGL in liver (MAGL [13]): potent inactivation
only detectable off-target activity in brain in vivo (brain serine hydrolases): ABHD6

Further lines, with some results ahead:

blockade of ABHD6 (ABHD6 [1]; at 10 μM): partial blockade
inhibition of ABHD6 in brain (ABHD6 [4]): partial inhibition
SMILES: O=C(OC(C(F)(F)F)C(F)(F)F)N1CCN(C(c2ccc(Cl)cc2)c2ccc(Cl)cc2)CC1 [JW651]
cross-reactivity with other brain serine hydrolases off-targets ([2]; up to 10 μM): did not exhibit cross-reactivity
detectable off-targets ([2]; up to 100 μM JW651, membrane fraction of mouse brain proteome): ABHD6 being the only detectable off-target
lowest dose giving near complete / complete inhibition of MAGL in brain (MAGL [3]; C57Bl/6J mice, oral gavage 1.0 to 40 mg•kg^-1, 4 h): 5 mg/kg
brain levels of N-arachidonoylethanolamide (AEA) [5]: unaffected
brain levels of arachidonic acid (AA) [5]: concomitant reductions
elevation of brain levels of 2-AG [5]: 10 fold

relative MAGL inhibitory potency (MAGL [6]): much greater potency
relative ABHD6 inhibitory potency (ABHD6 [1]): much greater potency
SMILES: O=C(Oc1ccc([N+](=O)[O-])cc1)N1CCN(C(c2ccc(Cl)cc2)c2ccc(Cl)cc2)CC1 [JW842]

change in inhibitory activity against FAAH on exchange of chloro for alkyne (FAAH [7]): slight increase
dose producing strong inhibition of FAAH in brain (FAAH [8]): ≥ 10 mg•kg^–1
cross-reactivity with FAAH (FAAH [9]): some cross-reactivity
SMILES: C#Cc1ccc(C(c2ccc(Cl)cc2)N2CCN(C(=O)Oc3ccc([N+](=O)[O-])cc3)CC2)cc1 (stereo not shown) [JW842yne]
relative activity on MAGL in the brain in vivo (MAGL [3]; oral, 1-40 mg•kg^–1, 4 h, vs JW651yne and MJN110yne): less active
CES labeling in liver (carboxylesterases (CESs)): strongest CES labeling profile
